According to ChEMBL document CHEMBL4689842, “EUbOPEN Chemogenomics Library wave 1” (2021):

Columns and labels:
Type in all cases: toxicity, cell-based
[1] = test system: HEK-293T; assay: Incucyte cell viability with HEK293T; conditions: human, 10 µM, compound concentration 10 uM; also: filed as whole numbers so only -1 and 0 and 1 occur
[2] = test system: Fibroblast; assay: Multiplex assay against human fibroblast
How it was run: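 With compound added, live cells were imaged on a CQ1 microscope at 37°C and 5% CO2; staining with Hoechst33342, BioTracker Green Microtubule Cytoskeleton Dye, MitoTracker Red and Annexin V Alexa Fluor 680 had been done at seeding. The CellPathfinder machine-learning gating scheme split cells into Hoechst high-intensity objects or normal cells, normal cells into healthy, pyknosed or fragmented nuclei, and pyknosed cells into mitotic or apoptotic. The tubulin, mitochondrial-mass and membrane-permeability phenotypes are per cents of healthy-nucleus cells.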

[3] = test system: U2OS; assay: Incucyte cell viability with U2OS; conditions: human, 10 µM, compound concentration 10 uM; also: filed as whole numbers so only -1 and 0 and 1 occur
[4] = 0 h, replicate number 1, timepoint 0 hours
[5] = 12 h, replicate number 1, timepoint 12 hours
[6] = 18 h, replicate number 1, timepoint 18 hours
[7] = 24 h, replicate number 1, timepoint 24 hours
[8] = 12 h, 1 µM, compound concentration 1 uM, replicate 1
[9] = 12 h, 1 µM, compound concentration 1 uM, replicate 2
[10] = 12 h, 10 µM, compound concentration 10 uM, replicate 1
[11] = 12 h, 10 µM, compound concentration 10 uM, replicate 2
[12] = 24 h, 1 µM, compound concentration 1 uM, replicate 1
[13] = 24 h, 1 µM, compound concentration 1 uM, replicate 2
[14] = 24 h, 10 µM, compound concentration 10 uM, replicate 1
[15] = 24 h, 10 µM, compound concentration 10 uM, replicate 2
[16] = 48 h, 1 µM, compound concentration 1 uM, replicate 1
[17] = 48 h, 1 µM, compound concentration 1 uM, replicate 2
[18] = 48 h, 10 µM, compound concentration 10 uM, replicate 1
[19] = 48 h, 10 µM, compound concentration 10 uM, replicate 2

Compound: CCCCN(CC)c1nc(C)nc2c1c(C)cn2-c1c(C)cc(C)cc1C.Cl
- Growth Rate [1, 4]: 0
- Growth Rate ([1]; 6 h, replicate number 1, timepoint 6 hours): 0
- Growth Rate [1, 5]: 0
- Growth Rate [1, 6]: 0
- Growth Rate [1, 7]: 0
- Population Apoptotic (%) [2, 8]: 63%
- Population Fragmented Nuclei (%) [2, 8]: 23%
- Population Healthy Nuclei (%) [2, 8]: 44%
- Population Hoechst High Intensity Objects (%) [2, 8]: 11%
- Population Membrane Permeable-Phenotype (%) [2, 8]: 27%
- Population Mitochondria Different-Phenotype (%) [2, 8]: 9%
- Population Mitotic Cells (%) [2, 8]: 36%
- Population Normal (%) [2, 8]: 88%
- Population Pyknosed Nuclei (%) [2, 8]: 31%
- Population Tubulin-Different-Phenotype (%) [2, 8]: 46%
- Total Cell Count [2, 8]: 108
- Population Apoptotic (%) [2, 9]: 55%
- Population Fragmented Nuclei (%) [2, 9]: 13%
- Population Healthy Nuclei (%) [2, 9]: 77%
- Population Hoechst High Intensity Objects (%) [2, 9]: 3%
- Population Membrane Permeable-Phenotype (%) [2, 9]: 5%
- Population Mitochondria Different-Phenotype (%) [2, 9]: 8%
- Population Mitotic Cells (%) [2, 9]: 44%
- Population Normal (%) [2, 9]: 96%
- Population Pyknosed Nuclei (%) [2, 9]: 9%
- Population Tubulin-Different-Phenotype (%) [2, 9]: 14%
- Total Cell Count [2, 9]: 95
- Population Apoptotic (%) [2, 10]: 57%
- Population Fragmented Nuclei (%) [2, 10]: 30%
- Population Healthy Nuclei (%) [2, 10]: 37%
- Population Hoechst High Intensity Objects (%) [2, 10]: 13%
- Population Membrane Permeable-Phenotype (%) [2, 10]: 32%
- Population Mitochondria Different-Phenotype (%) [2, 10]: 16%
- Population Mitotic Cells (%) [2, 10]: 42%
- Population Normal (%) [2, 10]: 86%
- Population Pyknosed Nuclei (%) [2, 10]: 31%
- Population Tubulin-Different-Phenotype (%) [2, 10]: 84%
- Total Cell Count [2, 10]: 76
- Population Apoptotic (%) [2, 11]: 20%
- Population Fragmented Nuclei (%) [2, 11]: 9%
- Population Healthy Nuclei (%) [2, 11]: 83%
- Population Hoechst High Intensity Objects (%) [2, 11]: 6%
- Population Membrane Permeable-Phenotype (%) [2, 11]: 4%
- Population Mitochondria Different-Phenotype (%) [2, 11]: 55%
- Population Mitotic Cells (%) [2, 11]: 80%
- Population Normal (%) [2, 11]: 93%
- Population Pyknosed Nuclei (%) [2, 11]: 6%
- Population Tubulin-Different-Phenotype (%) [2, 11]: 19%
- Total Cell Count [2, 11]: 78
- Population Apoptotic (%) [2, 12]: 57%
- Population Fragmented Nuclei (%) [2, 12]: 30%
- Population Healthy Nuclei (%) [2, 12]: 49%
- Population Hoechst High Intensity Objects (%) [2, 12]: 11%
- Population Membrane Permeable-Phenotype (%) [2, 12]: 21%
- Population Mitochondria Different-Phenotype (%) [2, 12]: 8%
- Population Mitotic Cells (%) [2, 12]: 42%
- Population Normal (%) [2, 12]: 88%
- Population Pyknosed Nuclei (%) [2, 12]: 20%
- Population Tubulin-Different-Phenotype (%) [2, 12]: 36%
- Total Cell Count [2, 12]: 107
- Population Apoptotic (%) [2, 13]: 29%
- Population Fragmented Nuclei (%) [2, 13]: 13%
- Population Healthy Nuclei (%) [2, 13]: 70%
- Population Hoechst High Intensity Objects (%) [2, 13]: 5%
- Population Membrane Permeable-Phenotype (%) [2, 13]: 3%
- Population Mitochondria Different-Phenotype (%) [2, 13]: 6%
- Population Mitotic Cells (%) [2, 13]: 70%
- Population Normal (%) [2, 13]: 94%
- Population Pyknosed Nuclei (%) [2, 13]: 15%
- Population Tubulin-Different-Phenotype (%) [2, 13]: 7%
- Total Cell Count [2, 13]: 116
- Population Apoptotic (%) [2, 14]: 73%
- Population Fragmented Nuclei (%) [2, 14]: 30%
- Population Healthy Nuclei (%) [2, 14]: 47%
- Population Hoechst High Intensity Objects (%) [2, 14]: 26%
- Population Membrane Permeable-Phenotype (%) [2, 14]: 14%
- Population Mitochondria Different-Phenotype (%) [2, 14]: 32%
- Population Mitotic Cells (%) [2, 14]: 26%
- Population Normal (%) [2, 14]: 73%
- Population Pyknosed Nuclei (%) [2, 14]: 21%
- Population Tubulin-Different-Phenotype (%) [2, 14]: 88%
- Total Cell Count [2, 14]: 97
- Population Apoptotic (%) [2, 15]: 25%
- Population Fragmented Nuclei (%) [2, 15]: 8%
- Population Healthy Nuclei (%) [2, 15]: 80%
- Population Hoechst High Intensity Objects (%) [2, 15]: 4%
- Population Membrane Permeable-Phenotype (%) [2, 15]: 3%
- Population Mitochondria Different-Phenotype (%) [2, 15]: 54%
- Population Mitotic Cells (%) [2, 15]: 75%
- Population Normal (%) [2, 15]: 95%
- Population Pyknosed Nuclei (%) [2, 15]: 11%
- Population Tubulin-Different-Phenotype (%) [2, 15]: 21%
- Total Cell Count [2, 15]: 74
- Population Apoptotic (%) [2, 16]: 50%
- Population Fragmented Nuclei (%) [2, 16]: 24%
- Population Healthy Nuclei (%) [2, 16]: 61%
- Population Hoechst High Intensity Objects (%) [2, 16]: 16%
- Population Membrane Permeable-Phenotype (%) [2, 16]: 13%
- Population Mitochondria Different-Phenotype (%) [2, 16]: 6%
- Population Mitotic Cells (%) [2, 16]: 50%
- Population Normal (%) [2, 16]: 83%
- Population Pyknosed Nuclei (%) [2, 16]: 14%
- Population Tubulin-Different-Phenotype (%) [2, 16]: 32%
- Total Cell Count [2, 16]: 118
- Population Apoptotic (%) [2, 17]: 100%
- Population Fragmented Nuclei (%) [2, 17]: 26%
- Population Healthy Nuclei (%) [2, 17]: 71%
- Population Hoechst High Intensity Objects (%) [2, 17]: 6%
- Population Membrane Permeable-Phenotype (%) [2, 17]: 6%
- Population Mitochondria Different-Phenotype (%) [2, 17]: 4%
- Population Mitotic Cells (%) [2, 17]: 0%
- Population Normal (%) [2, 17]: 93%
- Population Pyknosed Nuclei (%) [2, 17]: 2%
- Population Tubulin-Different-Phenotype (%) [2, 17]: 46%
- Total Cell Count [2, 17]: 93
- Population Apoptotic (%) [2, 18]: 75%
- Population Fragmented Nuclei (%) [2, 18]: 43%
- Population Healthy Nuclei (%) [2, 18]: 51%
- Population Hoechst High Intensity Objects (%) [2, 18]: 20%
- Population Membrane Permeable-Phenotype (%) [2, 18]: 13%
- Population Mitochondria Different-Phenotype (%) [2, 18]: 18%
- Population Mitotic Cells (%) [2, 18]: 25%
- Population Normal (%) [2, 18]: 79%
- Population Pyknosed Nuclei (%) [2, 18]: 4%
- Population Tubulin-Different-Phenotype (%) [2, 18]: 60%
- Total Cell Count [2, 18]: 104
- Population Apoptotic (%) [2, 19]: 66%
- Population Fragmented Nuclei (%) [2, 19]: 46%
- Population Healthy Nuclei (%) [2, 19]: 50%
- Population Hoechst High Intensity Objects (%) [2, 19]: 12%
- Population Membrane Permeable-Phenotype (%) [2, 19]: 20%
- Population Mitochondria Different-Phenotype (%) [2, 19]: 10%
- Population Mitotic Cells (%) [2, 19]: 33%
- Population Normal (%) [2, 19]: 87%
- Population Pyknosed Nuclei (%) [2, 19]: 3%
- Population Tubulin-Different-Phenotype (%) [2, 19]: 89%
- Total Cell Count [2, 19]: 189
- Growth Rate [3, 4]: 0
- Growth Rate ([3]; 6 h, replicate number 2, timepoint 6 hours): 1
- Growth Rate [3, 5]: 0
- Growth Rate [3, 6]: 0
- Growth Rate ([3]; 18 h, replicate number 2, timepoint 18 hours): 1
- Growth Rate [3, 7]: 0
- Growth Rate ([3]; 24 h, replicate number 2, timepoint 24 hours): 1
